Data set [1] deals with Huh-7. As to the kind of experiment: Induction of apoptosis in human HuH7 cells assessed as downregulation of PARP expression at 1 to 10 uM after 24 hrs by Western blot analysis. In kind it is functional, cell-based. The essentials: (§1)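 Huh-7 cells were treated with DMSO or compound at 1, 5 and 10 μM for 24 h. Cells were lysed in NP-40 buffer with protease and phosphatase inhibitors, and protein was measured by Bradford. Lysate protein was resolved by SDS-PAGE and transferred to PVDF. Membranes were blocked in 5% milk, probed with primary antibodies for 2 h and secondary antibodies for 30 min, and detected by ECL, with β-actin as loading control.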
A general note: A western blot detects proteins with antibodies after separation by electrophoresis.

Data set [2] in a line: Effect on total protein expression of Akt in human HuH7 cells at 1 to 10 uM after 24 hrs by immunoblot analysis. It counts as cell-based. The settings on record: huh-7, 24 h. In a few lines:
as §1

A short description of data set [3]: Cell cycle arrest in human HuH7 cells assessed as accumulation at S phase at 10 uM for 24 hrs by propidium iodide staining based flow cytometry (reference value: 11.4 +/- 2.4%). In kind it is functional. The settings on record: Huh-7. (In general: Flow cytometry measures light scatter and fluorescence of single cells or particles in a stream.)
The nature of data set [4]: Induction of apoptosis in human HuH7 cells assessed as upregulation of activated caspase 3 at 1 to 10 uM after 24 hrs by Western blot analysis. It counts as functional, cell-based. The settings on record: Huh-7. The essentials: as §1
Data set [5] in a line: Antiproliferative activity against human HuH7 cells after 72 hrs by XTT assay. In kind it is functional, cell-based. The note with it: Huh-7, 72 h. In a few lines:
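Cells kept as monolayers in DMEM with 10% FBS, penicillin, streptomycin and amphotericin at 37°C, 5% CO2. Seeded at 5 x 10³ cells/well and exposed to compound for 72 h in medium with 10% FBS. XTT plus electron-coupling reagent added, 4 h at 37°C, absorbance read at 492 nm. Percent of control growth uses mean absorbance (n = 3). The 50% value is taken from the linear portion of the curve.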
(In general: Tetrazolium dyes change colour on reduction, which living cells bring about.)

Data set [6] is described as follows: Selectivity index, ratio of IC50 for human MRC5 cells to IC50 for human H1299 cells. It counts as functional.
Data set [7] can be described thus: Cell cycle arrest in human HuH7 cells assessed as accumulation at sub G1 phase at 5 uM for 24 hrs by propidium iodide staining based flow cytometry (reference value: 1.3 +/- 0.7%). In kind it is functional. The settings on record: Huh-7.
Data set [8] deals with T1, DNA topoisomerase 1 (Homo sapiens) (UniProt P11387).
T1 sequence (whole entry): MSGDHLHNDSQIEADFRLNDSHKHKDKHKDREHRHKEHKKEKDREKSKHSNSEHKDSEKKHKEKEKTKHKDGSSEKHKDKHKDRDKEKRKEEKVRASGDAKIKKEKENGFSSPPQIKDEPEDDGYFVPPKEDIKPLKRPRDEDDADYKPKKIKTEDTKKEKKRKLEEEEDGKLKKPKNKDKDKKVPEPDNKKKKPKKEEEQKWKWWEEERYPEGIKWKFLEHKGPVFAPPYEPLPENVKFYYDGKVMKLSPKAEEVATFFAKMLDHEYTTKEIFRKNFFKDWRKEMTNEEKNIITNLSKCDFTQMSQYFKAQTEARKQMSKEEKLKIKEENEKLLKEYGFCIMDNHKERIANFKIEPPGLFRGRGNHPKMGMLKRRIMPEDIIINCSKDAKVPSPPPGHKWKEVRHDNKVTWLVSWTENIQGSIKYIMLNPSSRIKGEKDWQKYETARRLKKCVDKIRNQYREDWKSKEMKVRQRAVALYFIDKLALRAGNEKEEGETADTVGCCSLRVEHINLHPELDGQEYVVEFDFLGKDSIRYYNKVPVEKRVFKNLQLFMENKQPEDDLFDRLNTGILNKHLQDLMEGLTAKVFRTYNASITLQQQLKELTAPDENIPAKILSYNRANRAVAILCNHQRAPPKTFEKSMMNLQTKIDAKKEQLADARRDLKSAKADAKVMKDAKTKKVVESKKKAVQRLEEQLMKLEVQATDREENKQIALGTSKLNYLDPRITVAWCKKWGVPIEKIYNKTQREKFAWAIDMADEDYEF
As to the kind of experiment: Inhibition of human DNA topoisomerase 1-mediated relaxation of supercoiled pBR322 DNA at 10 uM after 30 mins by ethidium bromide staining based agarose gel electrophoresis. In a few lines:
(§2)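 Human topo I or topo II (2 units) was reacted with 0.2 μg supercoiled pBR322 in 20 μl Tris-HCl pH 7.5 containing KCl, DTT, EDTA, MgCl2 and BSA, with DMSO held at 0.5%, for 30 min at 37°C. The reaction was stopped with SDS. Samples were run on 1% agarose in Tris-acetate/EDTA at 1.5 V/cm for 2-3 h and stained with ethidium bromide. Relaxation was quantified by densitometry of the supercoiled band area.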

Data set [9] addresses DNA topoisomerase 2-alpha (Homo sapiens) (UniProt P11388). As to the kind of experiment: Inhibition of human DNA topoisomerase 2-mediated relaxation of supercoiled pBR322 DNA at 10 uM after 30 mins by ethidium bromide staining based agarose gel electrophoresis. The essentials:
as §2

A short description of data set [10]: Downregulation of cyclin A expression in human HuH7 cells at 1 to 10 uM after 24 hrs by immunoblot analysis. It counts as functional, cell-based. The settings on record: Huh-7. The essentials: as §1
Data set [11] is described as follows: Cell cycle arrest in human HuH7 cells assessed as accumulation at G1 phase at 1 uM for 24 hrs by propidium iodide staining based flow cytometry (reference value: 62.1 +/- 1.4%). It counts as functional. The note with it: Huh-7.
A short description of data set [12]: Induction of apoptosis in human HuH7 cells assessed as upregulation of activated caspase 7 at 1 to 10 uM after 24 hrs by Western blot analysis. It counts as functional, cell-based. The settings on record: Huh-7. The essentials: as §1
For another data set, the system named is Escherichia coli. As to the kind of experiment: Binding affinity to Escherichia coli negative supercoiled pBR322 DNA at 10 uM after 12 hrs by ethidium bromide staining based agarose gel electrophoresis. In a few lines:
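Negatively supercoiled pBR322 (400 ng) in TE buffer pH 8.0 was incubated with compound at 10 μM for 12 h at room temperature. Loading buffer with sarkosyl was added. Samples were run on 1% agarose at 6 V/cm for 2.5 h in TAE pH 8.5, stained with ethidium bromide and photographed under UV.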

The subject of a further data set is MRC5. The data set is described as follows: Selectivity index, ratio of IC50 for human MRC5 cells to IC50 for human MDA-MB-231 cells. It counts as functional.
The nature of data set [13]: Cell cycle arrest in human HuH7 cells assessed as accumulation at G2/M phase at 10 uM for 24 hrs by propidium iodide staining based flow cytometry (reference value: 25.2 +/- 3.5%). In kind it is functional. The note with it: Huh-7.
Data set [14] in a line: Cell cycle arrest in human HuH7 cells assessed as accumulation at sub G1 phase at 10 uM for 24 hrs by propidium iodide staining based flow cytometry (reference value: 1.3 +/- 0.7%). In kind it is functional. The settings on record: Huh-7.
Data set [15] in a line: Cell cycle arrest in human HuH7 cells assessed as accumulation at S phase at 5 uM for 24 hrs by propidium iodide staining based flow cytometry (reference value: 11.4 +/- 2.4%). The settings on record: Huh-7. It counts as functional.
Data set [16] has as its system Huh-7. As to the kind of experiment: Induction of apoptosis in human HuH7 cells assessed as cell shrinkage at 5 uM after 24 hrs by light microscopy. In kind it is functional, cell-based.
Data set [17] addresses RAC-alpha serine/threonine-protein kinase (Homo sapiens) (UniProt P31749). The data set is described as follows: Inhibition of AKT1 phosphorylation in human HuH7 cells at 1 to 10 uM after 24 hrs by immunoblot analysis. In kind it is cell-based. The note with it: Huh-7. The essentials: as §1
Data set [18] can be described thus: Induction of apoptosis in human HuH7 cells assessed as upregulation of Bad expression at 1 to 10 uM after 24 hrs by Western blot analysis. In kind it is functional, cell-based. The note with it: Huh-7.
Data set [19] can be described thus: Cell cycle arrest in human HuH7 cells assessed as accumulation at G2/M phase at 5 uM for 24 hrs by propidium iodide staining based flow cytometry (reference value: 25.2 +/- 3.5%). The note with it: Huh-7. It counts as functional.

pIC50: −log10 of the molar value. The source made the active and inactive calls. No cut-off for these calls is given here.

Chain of RAC-alpha serine/threonine-protein kinase (Homo sapiens) (P31749 whole entry): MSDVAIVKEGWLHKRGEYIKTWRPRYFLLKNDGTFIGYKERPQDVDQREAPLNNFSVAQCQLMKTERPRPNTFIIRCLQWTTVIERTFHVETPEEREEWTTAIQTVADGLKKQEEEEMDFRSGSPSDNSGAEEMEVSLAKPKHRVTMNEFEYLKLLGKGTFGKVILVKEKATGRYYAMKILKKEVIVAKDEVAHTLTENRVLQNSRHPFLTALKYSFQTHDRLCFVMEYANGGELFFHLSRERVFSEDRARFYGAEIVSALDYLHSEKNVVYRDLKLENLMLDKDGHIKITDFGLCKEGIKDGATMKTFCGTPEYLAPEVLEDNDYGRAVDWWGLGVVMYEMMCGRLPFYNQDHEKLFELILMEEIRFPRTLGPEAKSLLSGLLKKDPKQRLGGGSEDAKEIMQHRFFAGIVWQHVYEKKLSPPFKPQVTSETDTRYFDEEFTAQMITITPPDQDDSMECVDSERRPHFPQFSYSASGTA
Chain of DNA topoisomerase 2-alpha (Homo sapiens) (P11388 whole entry): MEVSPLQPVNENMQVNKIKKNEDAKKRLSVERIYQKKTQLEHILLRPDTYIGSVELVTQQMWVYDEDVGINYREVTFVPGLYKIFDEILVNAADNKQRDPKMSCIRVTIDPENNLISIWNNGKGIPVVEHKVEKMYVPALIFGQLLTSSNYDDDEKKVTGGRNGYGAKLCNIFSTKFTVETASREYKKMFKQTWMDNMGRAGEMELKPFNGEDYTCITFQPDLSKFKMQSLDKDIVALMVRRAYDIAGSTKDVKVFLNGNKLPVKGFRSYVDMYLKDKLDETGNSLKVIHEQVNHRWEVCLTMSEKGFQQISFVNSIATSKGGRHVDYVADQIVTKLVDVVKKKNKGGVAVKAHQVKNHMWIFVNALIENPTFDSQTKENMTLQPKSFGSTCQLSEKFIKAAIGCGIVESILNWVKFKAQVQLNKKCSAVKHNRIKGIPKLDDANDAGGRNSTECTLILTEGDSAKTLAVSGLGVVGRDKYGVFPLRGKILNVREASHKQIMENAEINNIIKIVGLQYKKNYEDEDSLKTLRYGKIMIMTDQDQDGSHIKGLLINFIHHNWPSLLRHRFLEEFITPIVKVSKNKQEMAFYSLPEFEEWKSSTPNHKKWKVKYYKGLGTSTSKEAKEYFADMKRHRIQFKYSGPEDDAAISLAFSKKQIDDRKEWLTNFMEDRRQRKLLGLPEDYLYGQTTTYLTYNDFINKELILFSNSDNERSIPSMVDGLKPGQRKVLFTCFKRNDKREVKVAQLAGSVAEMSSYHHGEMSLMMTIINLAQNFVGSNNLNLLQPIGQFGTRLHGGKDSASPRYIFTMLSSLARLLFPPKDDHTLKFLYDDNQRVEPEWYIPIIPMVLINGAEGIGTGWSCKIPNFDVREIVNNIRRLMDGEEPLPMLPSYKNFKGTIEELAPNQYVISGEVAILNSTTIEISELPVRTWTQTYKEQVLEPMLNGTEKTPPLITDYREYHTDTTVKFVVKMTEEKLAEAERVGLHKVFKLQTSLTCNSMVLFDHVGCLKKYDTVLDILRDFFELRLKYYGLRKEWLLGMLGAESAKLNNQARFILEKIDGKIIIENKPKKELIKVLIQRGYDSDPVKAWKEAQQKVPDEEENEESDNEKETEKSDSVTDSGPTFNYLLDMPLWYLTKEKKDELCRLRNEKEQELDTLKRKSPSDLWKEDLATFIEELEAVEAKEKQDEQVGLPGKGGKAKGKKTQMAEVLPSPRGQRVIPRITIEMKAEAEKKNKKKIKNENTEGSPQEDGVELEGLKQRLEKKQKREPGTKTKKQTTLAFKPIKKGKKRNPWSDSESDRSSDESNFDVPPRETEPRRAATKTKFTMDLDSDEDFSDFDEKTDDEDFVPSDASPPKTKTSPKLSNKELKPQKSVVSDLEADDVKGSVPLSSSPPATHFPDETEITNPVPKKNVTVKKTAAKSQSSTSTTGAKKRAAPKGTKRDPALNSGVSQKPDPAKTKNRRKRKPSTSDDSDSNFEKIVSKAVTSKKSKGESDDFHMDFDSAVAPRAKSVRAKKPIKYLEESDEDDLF

On to `CN(C)CCCNC(=O)c1cccc2nc3c(nc12)-c1ccccc1/C3=N\OCCCN(C)C.Cl`, for which the Activity result with Huh-7 [1] was “Dose-dependent effect”; in data set [2] it was “Non-toxic”; in data set [3] it was 38.4%; in data set [4], “Dose-dependent effect”; in [7], 11.5%; in data set [11], 55.3%. For the same compound, the Activity entry was “Dose-dependent effect” in [12]; 7.8% in data set [13]; 23.4% in data set [14]; 30.5% in data set [15]; “Dose-dependent effect” in data set [18]; 22.9% in data set [19]. In data set [5], this compound gave a pIC50 of 6.19. Further, the entries for the “Ratio IC50” value (in [6]; in the data set on MRC5) were 5.45 and 36.22, respectively. Moreover, the inhibition result in data set [8] and in data set [17] was “Active” throughout. Further, the “topoisomerase 2 inhibition (active/not active)” value in data set [9] was “Active”. Also, the result (in [10]; in the data set with Escherichia coli; in the data set with Huh-7 [16]) was Active.

Broadly, the pIC50 is the negative decadic logarithm of the IC50, by convention in mol/L.

(Values after ChEMBL document CHEMBL3758117, “Discovery of indeno[1,2-b]quinoxaline derivatives as potential anticancer agents” (Eur J Med Chem, 2016).)
